These results are taken from article PMC10249106 (ACS Omega, 2023).

The term IC50 denotes the concentration at which inhibition is half-maximal.

One assay has as its system HepG2 cells. Description: MTT cytotoxicity assay, HepG2. Type of assay: cell-based. To be noted: Homo sapiens, HepG2, 24 h, read-out: IC50 HePG2. An outline of the steps:
(§1)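 Cells (ATCC via VACSERA) grown in RPMI-1640 with 10% FBS, penicillin 100 units/mL and streptomycin 100 μg/mL, 37 °C, 5% CO2. Seeded at 1.0 × 10^4 cells/well and held 48 h, then exposed to a range of test compound concentrations for 24 h. MTT (5 mg/mL solution) added for 4 h, formazan dissolved in DMSO, absorbance 570 nm. Run in triplicate; IC50 calculated. 5-FU reference.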
(Tetrazolium assays rely on reduction of a dye to a coloured formazan, in cell work by metabolically active cells.)

The subject of another assay is MCF-7 cells. Description: MTT cytotoxicity assay, MCF-7. Type of assay: cell-based. The note with it: Homo sapiens, MCF7, 24 h, read-out: IC50 MCF-7. Summed up: as §1
In the next assay the test system is PC3 cells. Kind of assay: MTT cytotoxicity assay, PC3. In kind it is cell-based. To be noted: Homo sapiens, PC-3, 24 h, read-out: IC50 PC3. An outline of the steps: as §1
The test system of another assay is HCT-116 cells. Description: MTT cytotoxicity assay, HCT-116. Type of assay: cell-based. The note with it: Homo sapiens, HCT-116, 24 h, read-out: IC50 HCT-116. Summed up: as §1
The next assay has as its target Pim-1 kinase (Homo sapiens, UniProt P11309). Description: Pim-1 kinase inhibition, luminescent ADP-Glo kinase assay. Type of assay: biochemical. For orientation: In ADP-Glo the light output rises with the ADP produced.

Pim-1 kinase, sequence (P11309 whole entry): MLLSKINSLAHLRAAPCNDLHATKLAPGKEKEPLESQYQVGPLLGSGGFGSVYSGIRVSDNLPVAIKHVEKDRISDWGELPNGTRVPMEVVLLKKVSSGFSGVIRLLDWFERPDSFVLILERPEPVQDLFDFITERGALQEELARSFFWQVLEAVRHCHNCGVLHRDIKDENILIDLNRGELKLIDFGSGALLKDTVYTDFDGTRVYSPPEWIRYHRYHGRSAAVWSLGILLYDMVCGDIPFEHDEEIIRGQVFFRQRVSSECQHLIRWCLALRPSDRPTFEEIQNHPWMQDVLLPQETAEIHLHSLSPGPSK

Take `N#Cc1c(-c2cc3ccccc3nc2Cl)cc(-c2ccccc2)[nH]c1=O` [3a, 4-(2-Chloroquinolin-3-yl)-2-oxo-6-phenyl-1,2-dihydropyridine-3-carbonitrile]: the IC50 in the assay on HepG2 cells stood at 11.6 ± 0.57 µM; with MCF-7 cells, 60 ± 2.93 µM; with PC3 cells, 26.9 ± 1.28 µM; with HCT-116 cells, 49.9 ± 2.36 µM; on Pim-1 kinase, 0.9 ± 0.04 µM.
The corresponding values for `N#Cc1c(-c2cc3ccccc3nc2Cl)cc(-c2cccc(N)c2)[nH]c1=O` [3b, 6-(3-Aminophenyl)-4-(2-chloroquinolin-3-yl)-2-oxo-1,2-dihydropyridine-3-carbonitrile] are 12.4 ± 0.59 µM, 42.4 ± 2.13 µM, 18.4 ± 0.89 µM, 30.9 ± 1.52 µM and 0.85 ± 0.04 µM.
In the same order, the values of `COc1ccc(-c2cc(-c3cc4ccccc4nc3Cl)c(C#N)c(=O)[nH]2)cc1` [3c, 4-(2-Chloroquinolin-3-yl)-6-(4-methoxyphenyl)-2-oxo-1,2-dihydropyridine-3-carbonitrile] are 14.1 ± 0.68 µM, 25.4 ± 1.2 µM, 25.8 ± 1.3 µM, 18.3 ± 0.89 µM and 0.79 ± 0.04 µM.
The corresponding values for `N#Cc1c(-c2cc3ccccc3nc2Cl)cc(-c2ccc(Br)cc2)[nH]c1=O` [3d, 6-(4-Bromophenyl)-4-(2-chloroquinolin-3-yl)-2-oxo-1,2-dihydropyridine-3-carbonitrile] are 16.2 ± 0.77 µM, 19.9 ± 0.96 µM, 20.5 ± 0.97 µM, 20 ± 0.99 µM and 0.72 ± 0.03 µM.
With `N#Cc1c(-c2cc3ccccc3nc2Cl)cc(-c2ccc(Cl)cc2Cl)[nH]c1=O` [3e, 4-(2-Chloroquinolin-3-yl)-6-(2,4-dichlorophenyl)-2-oxo-1,2-dihydropyridine-3-carbonitrile], the IC50 with HepG2 cells was 11.6 ± 0.57 µM; in the assay with MCF-7 cells it was 45.9 ± 2.18 µM; in the assay with PC3 cells it was 25.9 ± 1.25 µM; with HCT-116 cells, 50.7 ± 2.5 µM; on Pim-1 kinase, 2.31 ± 0.11 µM.
Turning to `N#Cc1c(-c2cc3ccccc3nc2Cl)cc(-c2ccccc2)nc1Cl` [4a, 2-Chloro-4-(2-chloroquinolin-3-yl)-6-phenylnicotinonitrile], the IC50 in the assay on HepG2 cells was 10 ± 0.49 µM; with MCF-7 cells it was 75.7 ± 3.74 µM; in the assay on PC3 cells, 35.3 ± 1.67 µM; in the assay on HCT-116 cells it was 50 ± 2.44 µM; against Pim-1 kinase it was 1.24 ± 0.06 µM. Further, the “fold less potent than quercetagetin (Pim-1 inhibition)” value on Pim-1 kinase is listed as “about 2 fold”.
For the molecule `N#Cc1c(-c2cc3ccccc3nc2Cl)cc(-c2cccc(N)c2)nc1Cl` [4b, 6-(3-Aminophenyl)-2-chloro-4-(2-chloroquinolin-3-yl) nicotinonitrile], the 50% inhibitory concentration (IC50) in the assay with HepG2 cells was 12 ± 0.59 µM; in the assay on MCF-7 cells, 19.2 ± 0.94 µM; in the assay with PC3 cells it was 15 ± 0.74 µM; in the assay on HCT-116 cells, 20.2 ± 0.96 µM; against Pim-1 kinase, 0.63 ± 0.03 µM.
The corresponding values for `COc1ccc(-c2cc(-c3cc4ccccc4nc3Cl)c(C#N)c(Cl)n2)cc1` [4c, 2-Chloro-4-(2-chloroquinolin-3-yl)-6-(4-methoxyphenyl) nicotinonitrile] are 8.02 ± 0.38 µM, 15.7 ± 0.78 µM, 13.6 ± 0.67 µM, 7.15 ± 0.35 µM and 0.61 ± 0.03 µM.
Consider `N#Cc1c(-c2cc3ccccc3nc2Cl)cc(-c2ccc(Br)cc2)nc1Cl` [4d, 6-(4-Bromophenyl)-2-chloro-4-(2-chloroquinolin-3-yl) nicotinonitrile], for which the IC50 in the assay on HepG2 cells amounted to 6.95 ± 0.34 µM; in the assay on MCF-7 cells, 8.5 ± 0.42 µM; in the assay on PC3 cells it was 14.1 ± 0.7 µM; with HCT-116 cells, 8.35 ± 0.42 µM; against Pim-1 kinase it was 0.46 ± 0.02 µM. Besides, the “times more potent than A (Pim-1 inhibition)” value at Pim-1 kinase is on record as 2 times.
Regarding `N#Cc1c(-c2cc3ccccc3nc2Cl)cc(-c2ccc(Cl)cc2Cl)nc1Cl` [4e, 2-Chloro-4-(2-chloroquinolin-3-yl)-6-(2,4-dichlorophenyl) nicotinonitrile], the concentration for half-maximal inhibition (IC50) in the assay on HepG2 cells worked out at 11.5 ± 0.56 µM; with MCF-7 cells, 55.5 ± 2.71 µM; with PC3 cells, 35.1 ± 1.73 µM; in the assay with HCT-116 cells, 65.1 ± 3.08 µM; on Pim-1 kinase, 1.42 ± 0.07 µM. For the same molecule, the “fold less potent than quercetagetin (Pim-1 inhibition)” value at Pim-1 kinase is reported as about 2.5 fold.
With `O=c1[nH]cc(F)c(=O)[nH]1` [5-FU, 5-fluorouracil, reference compound], the IC50 with HepG2 cells was 9.42 ± 0.46 µM; with MCF-7 cells, 7.75 ± 0.37 µM; in the assay on PC3 cells, 10.3 ± 0.5 µM; in the assay on HCT-116 cells, 8.01 ± 0.39 µM.
